Broadly, the IC50 is the concentration needed to halve the response being measured. Usually LogP stands for the decadic logarithm of the partition coefficient of the neutral form, usually between octanol and water. As a reminder, the inhibition is how much of the control response was suppressed. A word on the EC50: it is the concentration giving half of the maximal effect. The low end stands for an effect from little substance, the high end for a need for much substance.

These results are taken from paper PMC10408732 (Anesthesia and Analgesia, 2023).

Where two headings read alike, the source gives them in different places.

Series [1] concerns the target T1, rat α7 nAChR (Rattus norvegicus, UniProt Q05941). Conditions: rα7, same conditions, cited from earlier work.
For series [2], the system named is oxaliplatin-induced neuropathic pain in mice. Conditions: oxaliplatin model; cited from earlier work.
In series [3] the target is T2, human CaV2.2 channel (Homo sapiens, UniProt Q00975). Conditions: cited from earlier work.
For series [4] the following is noted: same software; cited from earlier work.
Another series has as its target rat α9α10 nAChR (Rattus norvegicus, UniProt P43144+Q9JLB5). The experiment in a line: Two-electrode voltage clamp at rα9α10 nAChRs expressed in Xenopus laevis oocytes. The format is cell-based. Conditions: for IC50: Inhibition IC50 (μM), −80 mV.
In series [5] the test system is oxaliplatin-induced neuropathic pain in mice. The experiment in a line: Oxaliplatin-induced neuropathic pain, cold plate test. The format is in vivo. An outline of the steps:
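Male CD-1 mice, n = 10/condition, given oxaliplatin 2.4 mg/kg i.p. in 5% glucose, 5 days/week for 2 weeks. On day 15: baseline cold plate, then oral test compound (1, 3, 10 or 30 mg/kg, or a two-compound combination at 30 mg/kg each) in 1% carboxymethyl cellulose. Hind-paw licking latency every 15 min for 60–75 min, 30 s cutoff; mean ± SEM; 1-way ANOVA with Bonferroni.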

Series [6] concerns the target T1, rat α7 nAChR. The series can be described thus: Two-electrode voltage clamp at rα7 nAChRs expressed in Xenopus laevis oocytes. In kind it is cell-based.
The target in series [7] is T2, human CaV2.2 channel. The experiment in a line: Whole-cell patch clamp recording of CaV2.2 channels expressed in HEK293T cells. In kind it is cell-based. An outline of the steps:
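Human CaV2.2 transiently expressed in HEK293T cells; whole-cell patch clamp at room temperature 24–48 h after transfection. Bath: 10 mM BaCl2, 30 mM TEA-Cl, pH 7.35. Pipette (2–3 MΩ): K-gluconate with 5 mM EGTA, pH 7.2. Ba2+ currents evoked from −80 mV by steps to −10 or −15 mV at 0.1 Hz, in the absence and presence of test compound.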

The test system of series [8] is mice. The series can be described thus: Rota-rod test. In kind it is in vivo. Put shortly:
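Rota-rod, mice n = 5/condition. Test compound 30 mg/kg, single dose (tested right after) or daily for 7 days (tested day 8); vehicle controls. Falls from the rod counted over a 30 s test, every 15 min for 1 h. Mice with <3 or >6 falls in the pretest were excluded.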

Series [9] concerns mice. The experiment in a line: Effect on pain threshold, cold plate test. Conditions: acute or repeated (7 days) 30 mg/kg, P > .05 vs vehicle. The format is in vivo.
Series [10] has as its system mice. The experiment in a line: Effect on pain threshold, hot plate test. In kind it is in vivo. Conditions: acute or repeated (7 days) 30 mg/kg, P > .05 vs vehicle. A general note: Hot-plate and tail-flick tests time the reaction to a heat stimulus.
Setting [11] is: read-out: inhibition of ACh-evoked currents.
The mark [12] stands for this setting: oxaliplatin-treated mice, 30 mg/kg oral, cold plate test.
Where [13] appears, read: acute, single dose 30 mg/kg, counted every 15 min for 1 h, P > .05 vs vehicle.

Sequence of rat α9α10 nAChR (P43144 26-479): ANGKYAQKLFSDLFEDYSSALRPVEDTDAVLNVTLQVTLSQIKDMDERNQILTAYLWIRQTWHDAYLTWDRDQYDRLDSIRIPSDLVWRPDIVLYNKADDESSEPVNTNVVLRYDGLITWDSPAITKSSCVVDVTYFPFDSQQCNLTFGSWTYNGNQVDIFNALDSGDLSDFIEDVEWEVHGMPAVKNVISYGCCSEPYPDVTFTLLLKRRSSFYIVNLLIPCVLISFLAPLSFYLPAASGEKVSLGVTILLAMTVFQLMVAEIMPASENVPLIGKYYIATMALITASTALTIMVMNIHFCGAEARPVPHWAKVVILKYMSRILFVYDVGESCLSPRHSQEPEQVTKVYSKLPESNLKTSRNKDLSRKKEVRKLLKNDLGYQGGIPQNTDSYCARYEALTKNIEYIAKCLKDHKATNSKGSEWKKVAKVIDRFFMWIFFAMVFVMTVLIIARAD
Sequence of rat α9α10 nAChR (Q9JLB5 25-447): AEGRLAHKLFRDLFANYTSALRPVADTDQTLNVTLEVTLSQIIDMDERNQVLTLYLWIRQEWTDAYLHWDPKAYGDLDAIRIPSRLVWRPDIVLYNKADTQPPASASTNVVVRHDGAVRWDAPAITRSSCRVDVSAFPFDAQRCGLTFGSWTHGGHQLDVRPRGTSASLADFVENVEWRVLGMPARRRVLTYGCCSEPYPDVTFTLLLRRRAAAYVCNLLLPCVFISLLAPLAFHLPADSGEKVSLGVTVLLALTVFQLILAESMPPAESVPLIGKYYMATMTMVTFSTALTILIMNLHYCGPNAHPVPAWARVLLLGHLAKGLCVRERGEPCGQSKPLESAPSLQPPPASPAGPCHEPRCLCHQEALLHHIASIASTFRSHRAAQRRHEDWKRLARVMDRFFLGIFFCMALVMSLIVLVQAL
T2 sequence (Q00975 whole entry): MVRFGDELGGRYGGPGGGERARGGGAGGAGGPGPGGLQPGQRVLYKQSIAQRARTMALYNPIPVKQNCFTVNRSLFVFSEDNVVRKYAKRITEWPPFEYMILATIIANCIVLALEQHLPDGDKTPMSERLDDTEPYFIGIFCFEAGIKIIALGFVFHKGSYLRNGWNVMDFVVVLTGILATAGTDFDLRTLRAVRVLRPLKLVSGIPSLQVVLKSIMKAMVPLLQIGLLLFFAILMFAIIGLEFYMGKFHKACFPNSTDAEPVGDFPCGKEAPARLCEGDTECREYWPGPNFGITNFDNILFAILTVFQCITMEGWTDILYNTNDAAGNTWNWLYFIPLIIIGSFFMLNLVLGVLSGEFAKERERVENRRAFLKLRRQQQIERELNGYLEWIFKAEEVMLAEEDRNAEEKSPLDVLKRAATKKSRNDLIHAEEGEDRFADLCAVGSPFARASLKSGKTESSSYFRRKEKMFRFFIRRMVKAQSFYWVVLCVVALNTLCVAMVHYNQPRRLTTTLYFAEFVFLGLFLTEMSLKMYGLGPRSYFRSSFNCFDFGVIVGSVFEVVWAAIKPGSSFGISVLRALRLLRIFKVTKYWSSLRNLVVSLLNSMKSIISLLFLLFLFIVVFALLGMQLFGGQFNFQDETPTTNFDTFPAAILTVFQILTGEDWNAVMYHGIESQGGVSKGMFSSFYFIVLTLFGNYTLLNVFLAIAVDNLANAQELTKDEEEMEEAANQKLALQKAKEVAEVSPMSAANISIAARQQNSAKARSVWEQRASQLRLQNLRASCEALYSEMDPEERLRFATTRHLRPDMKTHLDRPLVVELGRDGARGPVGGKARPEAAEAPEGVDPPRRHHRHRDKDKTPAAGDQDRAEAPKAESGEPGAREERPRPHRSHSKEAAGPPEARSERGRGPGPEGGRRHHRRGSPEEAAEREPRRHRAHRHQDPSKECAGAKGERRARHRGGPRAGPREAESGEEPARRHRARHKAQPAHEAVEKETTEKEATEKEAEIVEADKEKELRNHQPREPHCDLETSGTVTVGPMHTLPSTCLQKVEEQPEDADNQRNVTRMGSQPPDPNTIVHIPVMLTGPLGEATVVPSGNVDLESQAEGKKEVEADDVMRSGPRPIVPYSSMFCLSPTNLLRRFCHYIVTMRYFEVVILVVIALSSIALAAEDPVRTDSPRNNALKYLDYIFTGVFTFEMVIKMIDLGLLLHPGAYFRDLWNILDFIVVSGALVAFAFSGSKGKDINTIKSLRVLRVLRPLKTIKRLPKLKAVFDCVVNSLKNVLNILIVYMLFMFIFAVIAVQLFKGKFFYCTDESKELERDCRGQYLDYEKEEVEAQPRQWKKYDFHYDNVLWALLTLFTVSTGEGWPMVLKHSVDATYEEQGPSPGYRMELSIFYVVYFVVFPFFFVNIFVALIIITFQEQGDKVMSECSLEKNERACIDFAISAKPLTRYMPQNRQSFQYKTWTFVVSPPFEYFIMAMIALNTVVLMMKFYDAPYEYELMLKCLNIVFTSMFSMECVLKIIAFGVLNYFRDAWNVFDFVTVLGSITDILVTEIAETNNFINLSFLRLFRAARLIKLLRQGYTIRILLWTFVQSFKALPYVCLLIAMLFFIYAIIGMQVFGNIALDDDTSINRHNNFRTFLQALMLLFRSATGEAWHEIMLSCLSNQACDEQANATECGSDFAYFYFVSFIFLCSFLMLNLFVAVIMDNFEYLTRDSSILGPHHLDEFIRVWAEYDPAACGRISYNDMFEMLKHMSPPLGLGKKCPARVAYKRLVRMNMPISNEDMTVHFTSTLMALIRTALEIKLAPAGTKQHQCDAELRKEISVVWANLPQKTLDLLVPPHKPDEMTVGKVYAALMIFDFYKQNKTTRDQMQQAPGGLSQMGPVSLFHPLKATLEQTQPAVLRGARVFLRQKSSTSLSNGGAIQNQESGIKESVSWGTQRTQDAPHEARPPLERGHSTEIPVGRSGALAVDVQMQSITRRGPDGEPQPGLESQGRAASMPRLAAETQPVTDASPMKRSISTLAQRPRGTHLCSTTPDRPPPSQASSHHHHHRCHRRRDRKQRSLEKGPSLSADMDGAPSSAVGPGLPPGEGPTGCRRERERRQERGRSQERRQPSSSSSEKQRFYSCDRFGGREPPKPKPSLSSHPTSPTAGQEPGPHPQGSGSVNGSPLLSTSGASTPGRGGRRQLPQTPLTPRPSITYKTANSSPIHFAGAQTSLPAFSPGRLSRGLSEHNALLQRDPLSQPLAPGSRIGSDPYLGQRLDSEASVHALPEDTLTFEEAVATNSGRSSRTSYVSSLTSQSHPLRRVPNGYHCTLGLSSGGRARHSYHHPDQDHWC
T2 sequence (P54284 whole entry partner): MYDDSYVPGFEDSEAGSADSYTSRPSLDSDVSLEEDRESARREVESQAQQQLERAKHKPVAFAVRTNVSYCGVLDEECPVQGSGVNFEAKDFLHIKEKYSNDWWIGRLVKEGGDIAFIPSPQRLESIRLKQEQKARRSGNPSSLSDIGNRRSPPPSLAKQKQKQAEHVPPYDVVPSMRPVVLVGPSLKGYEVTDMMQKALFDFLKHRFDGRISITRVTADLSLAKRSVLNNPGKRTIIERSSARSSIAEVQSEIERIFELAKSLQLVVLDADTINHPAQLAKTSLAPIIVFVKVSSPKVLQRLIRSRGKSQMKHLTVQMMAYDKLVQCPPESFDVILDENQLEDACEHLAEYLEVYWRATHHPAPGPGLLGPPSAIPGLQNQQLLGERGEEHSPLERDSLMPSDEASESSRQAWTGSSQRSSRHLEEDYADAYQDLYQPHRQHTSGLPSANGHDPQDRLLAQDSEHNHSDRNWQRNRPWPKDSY
T2 sequence (P54289 25-1103 partner): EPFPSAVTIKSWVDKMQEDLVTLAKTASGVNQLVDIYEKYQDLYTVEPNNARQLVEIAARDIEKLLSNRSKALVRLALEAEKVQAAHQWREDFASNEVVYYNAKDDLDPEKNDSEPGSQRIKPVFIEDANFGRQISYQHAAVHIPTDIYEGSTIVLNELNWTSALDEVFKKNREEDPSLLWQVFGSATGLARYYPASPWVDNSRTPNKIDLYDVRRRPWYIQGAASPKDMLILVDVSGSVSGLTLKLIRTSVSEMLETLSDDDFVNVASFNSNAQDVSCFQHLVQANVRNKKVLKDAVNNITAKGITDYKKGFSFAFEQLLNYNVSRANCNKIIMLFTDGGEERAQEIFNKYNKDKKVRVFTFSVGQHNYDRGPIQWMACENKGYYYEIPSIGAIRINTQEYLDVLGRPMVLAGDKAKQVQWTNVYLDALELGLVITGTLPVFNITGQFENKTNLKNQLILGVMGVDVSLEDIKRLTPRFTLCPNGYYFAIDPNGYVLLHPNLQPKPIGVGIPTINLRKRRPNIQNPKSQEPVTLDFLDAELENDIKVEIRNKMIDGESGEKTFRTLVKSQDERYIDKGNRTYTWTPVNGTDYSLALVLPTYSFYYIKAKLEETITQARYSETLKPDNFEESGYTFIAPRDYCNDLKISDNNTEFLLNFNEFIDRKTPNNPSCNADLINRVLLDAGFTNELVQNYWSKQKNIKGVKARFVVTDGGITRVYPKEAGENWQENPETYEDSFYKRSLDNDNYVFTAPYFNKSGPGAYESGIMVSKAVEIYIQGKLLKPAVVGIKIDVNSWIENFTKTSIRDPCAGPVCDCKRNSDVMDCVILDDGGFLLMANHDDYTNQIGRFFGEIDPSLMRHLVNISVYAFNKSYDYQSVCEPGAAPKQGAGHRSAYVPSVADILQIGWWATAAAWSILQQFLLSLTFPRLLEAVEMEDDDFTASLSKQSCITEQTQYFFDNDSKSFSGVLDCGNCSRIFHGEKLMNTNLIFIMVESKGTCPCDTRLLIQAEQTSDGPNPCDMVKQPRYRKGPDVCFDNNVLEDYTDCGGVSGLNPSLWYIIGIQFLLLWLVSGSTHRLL

In the case of `Cc1ccc(NC(=O)/C=C/c2ccco2)cc1` [PAM-2, (E)-3-furan-2-yl-N-p-tolyl-acrylamide], on rat α7 nAChR [1] (read-out: potency at rα7 nAChRs (IC50 as printed)), the IC50 was 12 µM. Besides, the “maximal efficacy at rα7 nAChRs” value on rat α7 nAChR [1] is given as 135% ± 4%. For the same molecule, in [2], the “active dose (antinociceptive activity)” value is given as 3 mg/kg. For the same molecule, the IC50 at human CaV2.2 channel [3] was 89 µM. Also, in series [4], the LogBBB is reported as 0.09 and the lipophilicity (LogP) is recorded as 2.96.

Turning to `Cc1ccc(NC(=O)/C=C/c2cccs2)cc1` [DM497, (E)-3-(thiophen-2-yl)-N-(p-tolyl)acrylamide], the concentration for half-maximal inhibition (IC50) on rat α9α10 nAChR (rα9α10, agonist ACh 10 µM) turned out to be 340 ± 21 µM; on rat α9α10 nAChR (rα9α10, agonist ACh 100 µM), 369 ± 21 µM. For the same molecule, the inhibition at 300 µM at rat α9α10 nAChR (setting [11]) is 40%; at human CaV2.2 channel [7] (HEK-293T, read-out: inhibition of whole-cell Ba2+ currents, hCaV2.2, at 300 µM) it was ~20%. Also, the “activity when administered alone (cold plate test)” value in series [5] (mice without oxaliplatin, 10 mg/kg) was “without inducing any activity when administered alone”. In series [5] (oxaliplatin model, this work), the “active dose (antinociceptive activity)” value was found to be 10 mg/kg. Moreover, the “onset of antinociceptive activity” value in series [5] (oxaliplatin-treated mice, 10 mg/kg oral, cold plate test) stood at 30 min; in series [5] (setting [12]) it was 15 min. The “extent of the antinociceptive effect at 30 mg/kg compared to 10 mg/kg” value in [5] (setting [12]) is “without changing the extent of the antinociceptive effect”. Moreover, in series [5] (oxaliplatin-treated mice, day 15, single oral 1 mg/kg), the “antinociceptive activity (licking latency, cold plate test)” value was “but not 1 or 3 mg/kg”. On rat α7 nAChR [6], the midpoint of the response, the EC50, lay at 86 ± 10 µM. For the same molecule, at rat α7 nAChR [6] (read-out: maximal efficacy at rα7 nAChRs), the Emax was determined as 196%. Also, the “potentiation of ACh-evoked currents” value on rat α7 nAChR [6] (rα7, 30 µM ACh, 100 µM compound) is given as ~ 100%. Moreover, the “Potentiation nH” value on rat α7 nAChR [6] (rα7, agonist ACh 30 µM) is ~2. The “inhibitory activity at the CaV2.2 channel (in words)” value on human CaV2.2 channel [7] (CaV2.2 channel) is reported as “minimal effect”. The “endurance time (number of falls per 30 seconds)” value in the series with mice [8] (setting [13]) is recorded as “did not modify the endurance time”.

On to `O=C(/C=C/c1ccco1)N1CCc2ccccc21` [DM489, (E)-3-(furan-2-yl)-1-(indolin-1-yl)prop-2-en-1-one], for which the “active dose (antinociceptive activity)” value in series [2] is 10 mg/kg. For the same molecule, in series [4], the LogBBB is recorded as 0.17.

With `Cc1ccc(N(C)C(=O)/C=C/c2ccco2)cc1` [DM490, (E)-3-(furan-2-yl)-N-methyl-N-(p-tolyl)acrylamide], the half-inhibitory concentration (IC50) worked out at 41 ± 4 µM at rat α9α10 nAChR (rα9α10, agonist ACh 10 µM); 36 ± 4 µM on rat α9α10 nAChR (rα9α10, agonist ACh 100 µM); 15.1 ± 1.8 µM on rat α7 nAChR [6]; 93 ± 16 µM against human CaV2.2 channel [7]. Besides, the inhibition at 30 µM at rat α9α10 nAChR (setting [11]) was ~45%. For the same molecule, at rat α9α10 nAChR (α9α10 nAChR), the “fold higher antagonist potency than that for DM497” value is recorded as > 8 fold. Also, in series [5] (30 mg/kg oral, alone), the “activity on oxaliplatin-treated animals (cold plate test)” value is given as “without inducing any activity on oxaliplatin-treated animals”. Also, the inhibition at 10 µM on rat α7 nAChR [6] (read-out: inhibition of ACh-evoked current amplitude) is ~40%. Besides, the “Inhibition nH” value on rat α7 nAChR [6] (rα7, agonist ACh 30 µM) is < 1.5. Also, the “pain threshold for cold stimuli” value in the series on mice [9] is on record as “did not change the pain threshold”. Besides, the “pain threshold for heat stimuli” value in the series on mice [10] is “did not change the pain threshold”. Besides, the “endurance time (number of falls per 30 seconds)” value in the series with mice [8] (setting [13]) was “did not modify the endurance time”; with mice [8] (repeated, 30 mg/kg daily for 7 days, day 8, P > .05 vs vehicle) it was “did not modify the endurance time”.

As for `O=C1[O][Pt]2([NH][C@@H]3CCCC[C@H]3[NH]2)[O]C1=O` [Oxaliplatin, reference compound], the half-inhibitory concentration (IC50) on rat α7 nAChR [6] (read-out: Inhibition IC50, rα7, agonist ACh 30 µM, −80 mV) worked out at 200 µM; on rat α7 nAChR [6] (read-out: Inhibition IC50, rα7, agonist nicotine 25 µM) it was 200 µM.
